Screening results: PubChem BioAssay, several laboratories
Hits are enriched below; roughly 2% of the tested compounds scored in any of these assays.
RanGTP-Impb inh – disruptors of Ran-importin-beta complex formation – biochemical, FRET, CFP-Ran, YFP-importin-beta, homogeneous, primary screen; cell-free CFP-Ran/YFP-importin-beta FRET ratio; inhibition, % (test concentration not listed); 300,000 compounds, 1.1% hits;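 active = more than half of the replicate wells show a fall in the fluorescence ratio signal beyond about 16%, limit read from the data, passing the limit was not always enough; inconclusive = exactly half of the replicate wells pass the set limit; inactive = fewer than half of replicates pass the limit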;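 note: 0% = DMSO wells and 100% = Ran loaded with GDP instead of GTP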
EBV gp42 block – blocks Epstein-Barr virus glycoprotein 42 binding; AID 1085; Fluorescence polarization binding assay, mP read-out; inhibition, % (tested at 21.74 µM); Q1HVG2; 220,000 compounds, 0.42% hits
Target sequence (Q1HVG2 whole entry, looked up): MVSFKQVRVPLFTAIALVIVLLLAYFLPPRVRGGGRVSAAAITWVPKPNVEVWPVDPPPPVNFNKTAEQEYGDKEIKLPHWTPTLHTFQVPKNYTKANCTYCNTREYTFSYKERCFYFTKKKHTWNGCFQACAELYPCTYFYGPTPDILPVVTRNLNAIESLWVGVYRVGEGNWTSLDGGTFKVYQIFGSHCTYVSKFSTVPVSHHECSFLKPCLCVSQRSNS
Runt-CBFb FRET – blocks binding of human RUNX1 Runt domain to CBFb. Cerulean-Runt/Venus-CBFb FRET ratio 530/480, 1 h. inhibition, % at 20 µM. 220,000 compounds, 0.46% hits. AID 1496;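 active = inhibition over about 50% at 20 µM in the single-dose screen, limit read from the data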;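 note: 0% = DMSO wells and 100% = excess unlabeled CBFb competitor control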
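Measured by: fluorescence energy transfer, 422 nm excitation, 530/480 nm emission; test system: Cerulean-tagged RUNX1 Runt domain (FRET donor) fusion protein; buffer or medium: Tris pH 7.5 buffer with BSA; compound: one dose, 20 µM compound, 1% DMSO; times: two 1 h room-temperature incubations shielded from light; benchmarks: unlabeled CBFb 5 µM, positive control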
PKD1 kinase inh – inhibitors of human PKD1 kinase. Q15139. PKD1 kinase fluorescence polarization assay. inhibition, % (test concentration not listed). 200,000 compounds, 0.056% hits. AID 797
Runt-SMMHC FRET – inhibitors of human RUNX1 Runt domain binding to CBFb-SMMHC. Cerulean-Runt/Venus-CBFb-SMMHC FRET ratio 530/480, 1 h. Q01196+Q13951. 220,000 compounds, 0.74% hits. AID 1434. inhibition, % at 20 µM;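 active = mean inhibition across duplicate retests at 20 µM reaching about 50%, limit read from the data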;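 note: 0% = DMSO wells and 100% = wells with excess untagged CBFb-SMMHC; inhibitors lower the FRET ratio by blocking Runt binding to CBFb-SMMHC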
MEX-5 binding – C. elegans MEX-5 TCR-2 RNA binding activity. Q9XUB2. MEX-5/FITC-TCR2 RNA binding, fluorescence polarization; active compounds read low. activity score (negative = inhibition of binding), % at 10 µM. 300,000 compounds, 0.38% hits;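 active = inhibition past about -25% in most replicates, and total fluorescence under double the plate's negative control median, limit read from the data; inconclusive = replicates evenly split on the limit, or fluorescence at least double controls; inactive = too little inhibition in most replicates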;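 note: 0% = DMSO and -100% = 5 µM competing unlabeled TCR2 RNA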
The depositor's hits bear a star; u = inconclusive; x = not tested or not shown. Cut-off read from the data, not from the text of the source, unless noted: active = inhibition above about 50%; inactive = the rest.

SMILES	RanGTP-Impb inh	EBV gp42 block	Runt-CBFb FRET	PKD1 kinase inh	Runt-SMMHC FRET	MEX-5 binding
Cc1nn(CCOc2cccc(Cl)c2)c(C)c1[N+](=O)[O-]	3	x	x	x	x	1
CCOC(=O)C(=O)/C(=C\N(C)C)c1onc(-c2ccccc2Cl)c1C(=O)OC	-2	-4	-1	-6	-2	2
CC(=O)N1CCOc2ccc(S(=O)(=O)N3CCN(c4cc(C)ccc4C)CC3)cc21	-1	x	x	x	x	0
COc1ccc(NC2=C(C(C)=O)C(c3ccc(OC)c(OC)c3)C(C(C)=O)C(C)(O)C2)cc1 (stereo not drawn)	164*	-7	-1	2	-3	-1
Cc1cc2c(C)cc(=O)oc2c2c1NCCC2	10	-29	17	8	60*	0
Nc1ccccc1NC(=O)NC(=O)c1ccccc1	2	x	x	x	x	-2
Cc1cccn2c(=O)c3cc(C#N)c(=N)n(CCCN4CCOCC4)c3nc12	184*	x	x	-5	x	-5
O=C(O)c1ccc(N/N=C/C2=Cc3ccccc3OC2)cc1	21*	-11	13	x	35	-3
Cc1cc(NC(=O)CCC(=O)N(Cc2ccco2)C(C(=O)NCC2CCCO2)c2ccncc2)no1 (stereo not drawn)	-1	4	0	74*	6	-4
COc1ccc(C2=NOC(C(=O)Nc3cc(C)on3)C2)cc1OC (stereo not drawn)	3	-16	3	x	0	-5
OCCC1CN(Cc2cccn2-c2ccccn2)CCN1Cc1ccccc1 (stereo not drawn)	9	-13	-1	0	5	-3
COC(=O)c1cc(NC(=O)c2cccc(C(F)(F)F)c2)c(=O)oc1C	-1	-2	5	4	6	1
CCC(CC)c1nnc(NC(=O)C2CC(=O)N(C3CCCC3)C2)s1 (stereo not drawn)	1	x	x	x	x	-1
CCC(NC(C)C)C(O)c1ccc(O)c(O)c1 (stereo not drawn)	5	2	0	-7	-4	-29*
O=S(=O)(Nc1ncccn1)c1ccc(NC(=S)Nc2ccccc2)cc1	4	x	x	x	x	-1
Cc1cccc(C)c1NC(=O)C1=C(O)c2sccc2N(C)S1(=O)=O	46*	-11	32	-7	59*	1
COc1cc(OC)cc(C(=O)N[C@H](C(=O)NCc2ccco2)C(C)C)c1	2	-2	0	3	0	4
Cc1ccc(NC(=O)COc2ccc(/C=C3/SC(=Nc4ccccc4)N(Cc4cccnc4)C3=O)cc2)cc1	0	8	-9	-4	-26	-60*
COc1ccc(NS(=O)(=O)c2cccc3ccccc23)cc1	2	x	x	x	x	2
Cc1ccc(NC(=O)c2sc3nc4c(c(-c5ccco5)c3c2N)CCC4)cc1	-18	9	5	-4	-10	-55*
Nc1nc[nH]c(=O)c1N=Cc1ccccc1	0	-16	4	x	-7	x
CCOC(=O)c1c2ccc(OCC(=O)NN)cc2n2ccccc12	66*	26	21	-3	86*	-7
Cc1cccn2c(=O)c3cc(C(=O)NC4CCCC4)n(C)c3nc12	-1	x	x	x	x	-1
CCOCCCn1c(=NC(=O)c2cccs2)c(C#N)cc2c(=O)n3ccccc3nc21	105*	36	86*	x	81*	u
O=C(N/N=C/c1ccc([N+](=O)[O-])o1)c1cc2ccccc2o1	2	-21	2	x	3	-1
SMILES	RanGTP-Impb inh	EBV gp42 block	Runt-CBFb FRET	PKD1 kinase inh	Runt-SMMHC FRET	MEX-5 binding
Cc1ccc2nc3c(cc(C(N)=S)c(=N)n3CCCOC(C)C)c(=O)n2c1	188*	-15	11	9	41	-4
COC(=O)[C@H](CCSC)NC(=O)NC1CCN(Cc2ccccc2)CC1	0	-19	2	-3	1	-36*
c1ccc(CSc2nnc(-c3ccco3)n2Cc2ccco2)cc1	1	-3	10	7	-1	-5
COc1cc(CCC(=O)N2CCN(c3ncccn3)CC2)cc(OC)c1OC	-2	86*	4	-1	0	1
CCSc1nnc(-c2sc3nnc(-c4ccccc4)c(-c4ccccc4)c3c2N)o1	-199	167*	-106	9	-436	u
Cc1ccccc1-n1c(SCc2c(C)noc2C)nnc1-c1cccnc1	-4	89*	-4	-2	-13	-17
Cc1ccccc1OCC(=O)Nc1ccccc1C(=O)NC1CC1	-5	x	x	x	x	-2
CCOC(=O)c1c(C)n(C)c2cc(OCCN(CC)CC)ccc12	-1	1	-1	-9	-1	3
Cn1c(=O)cc(OCC(=O)NCc2ccccn2)c2ccccc21	2	-23	0	-15	-9	-1
Cc1ccc2c(Cl)cc(Cl)c(OCC(=O)NCc3ccco3)c2n1	x	69*	9	4	1	x
CCNc1nc2nc3ccc(C)cn3c(=O)c2cc1C(=O)NCC1CCCO1 (stereo not drawn)	185*	0	19	-4	91*	-1
O=S(=O)(Nc1nc2ccccc2nc1Nc1ccc(N2CCOCC2)cc1)c1cc(Cl)ccc1Cl	37*	9	2	-8	-7	-16
CC(=O)c1c(C)[nH]c(C(=O)NCc2ccccc2)c1C	-5	-2	50*	-1	3	-3
O=c1cc(N2CCN(Cc3ccccc3)CC2)[nH]c(=O)n1-c1cccc(C(F)(F)F)c1	41*	-17	6	-2	17	-2
COc1cc2cccc(OC)c(=O)c2c(O)c1OC	-1	1	0	-7	-1	2
O=C(CCl)Nc1cccc(S(=O)(=O)NC2=NCCC2)c1	-1	0	1	x	0	3
CN1CCc2c(sc(NC(=O)C3CCN(S(=O)(=O)c4cccs4)CC3)c2C(N)=O)C1	132*	x	x	x	x	4
N#CC(C#N)=C1C=CC=CN1/C(=C\c1ccccc1)C(=O)c1cccs1	28*	-7	24	-4	40	0
COc1ccc(-c2nc3ccccc3nc2-c2ccccc2)cc1	-1	-23	1	-1	1	-2
CCC(=O)Oc1ccc2c(C)c(Cl)c(=O)oc2c1	25*	-16	83*	2	127*	0
Cc1ccc(-n2ncc3c2CC(C)(C)CC3NC(=O)CCn2cncn2)cc1 (stereo not drawn)	-2	x	x	x	x	0
CC(C)(C)NC(=O)c1sccc1C(=O)O	4	100*	x	1	x	-4
CN1CCc2c(sc3c2C(=O)NC(c2ccc(-c4cccc(Cl)c4)o2)N3)C1 (stereo not drawn)	103*	4	115*	-8	85*	6
O=C(CN1C(=O)/C(=C/c2ccco2)SC1=S)Nc1ccc(C(=O)O)c(O)c1	3	x	x	x	x	-28*
